Experiment [1] relates to Mycobacterium tuberculosis variant bovis. As to the kind of experiment: Antitubercular activity against Mycobacterium bovis BCG measured after 10 days by liquid broth microdilution assay. It counts as functional. As to conditions: 240 h, time 10 day. The gist of the method: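 Broth microdilution in 7H9 with 0.2% glycerol, 0.05% Tween 80 and 10% ADS. Mid-log cultures (OD600 0.4–0.6) were diluted to OD600 0.005 (1.0 × 10^6 CFU ml−1) and added to two-fold serial compound dilutions. Plates were incubated at 37 °C for 10 days and read visually. MIC was the lowest concentration with no turbidity.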
On the technique in general: Dilution methods test growth across graded concentrations, often in twofold steps.

Experiment [2] shares this test system. Description: Antitubercular activity against Mycobacterium bovis BCG assessed as inhibition of intracellular ATP synthesis incubated for 24 hrs by BacTiter-Glo microbial cell viability assay. It counts as functional, organism-based. The essentials:
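Mid-log cultures were adjusted to OD600 0.05 and exposed to compounds at 37 °C for 24 h. BacTiter-Glo reagent was then added for 12 min and luminescence was read. H37Ra and BCG were grown in 7H9 with glycerol, Tween 80 and ADS. mc2 6230 was grown with tyloxapol plus methionine, leucine, arginine and pantothenate. Values are the mean of triplicates.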

Our source for the MIC90 and IC50 values is ChEMBL document CHEMBL5532690, “Antitubercular activity of 2-mercaptobenzothiazole derivatives targeting Mycobacterium tuberculosis type II NADH dehydrogenase” (RSC Med Chem, 2024).

In brackets after ≈: the same amount, converted by molar mass.

With `O=C(CSc1nc2c(Br)cc(OC(F)(F)F)cc2s1)NC1CCCCC1`, the MIC90 (as a rule, the lowest concentration that inhibits either 90% of growth or 90% of the strains tested, depending on the study) in experiment [1] turned out to be 128 µg/mL (≈ 273 µM). In addition, in experiment [2], the IC50 (commonly the point on the concentration scale where inhibition reaches its midpoint) stood at 40.8 µg/mL (≈ 86.9 µM).

Regarding `O=C(CSc1nc2ccc(F)cc2s1)NC1CCCCC1`, the MIC90 in experiment [1] amounted to 8 µg/mL (≈ 24.7 µM). Also, the IC50 in experiment [2] was determined as 19.7 µg/mL (≈ 60.6 µM).

Consider `O=C(CSc1nc2ccc(Br)cc2s1)NC1CCCCC1`, for which the MIC90 in experiment [1] came to 128 µg/mL (≈ 332 µM). In experiment [2], the IC50 came to 31.8 µg/mL (≈ 82.4 µM).

Regarding `Cc1ccc2nc(SCC(=O)NC3CCCCC3)sc2c1`, the MIC90 in experiment [1] stood at 16 µg/mL (≈ 49.9 µM). Moreover, the IC50 in experiment [2] came to 14.4 µg/mL (≈ 44.9 µM).

`O=C(CSc1nc2ccc(OC(F)(F)F)cc2s1)NC1CCCCC1` displayed an MIC90 in experiment [1] of 128 µg/mL (≈ 328 µM). For the same compound, the IC50 in experiment [2] was determined as 30.4 µg/mL (≈ 77.9 µM).

With `CC(C)/N=c1\cc2n(-c3ccc(Cl)cc3)c3ccccc3nc-2cc1Nc1ccc(Cl)cc1` [CLOFAZIMINE], the MIC90 in experiment [1] stood at 0.25 µg/mL (≈ 0.528 µM).

`CO[C@H]1/C=C/O[C@@]2(C)Oc3c(C)c(O)c4c(O)c(c(/C=N/N5CCN(C)CC5)c(O)c4c3C2=O)NC(=O)/C(C)=C\C=C\[C@H](C)[C@H](O)[C@@H](C)[C@@H](O)[C@@H](C)[C@H](OC(C)=O)[C@@H]1C` [RIFAMPIN]: in experiment [1], the MIC90 is 0.03 µg/mL (≈ 0.0365 µM).

With `CC(C)c1ccc2nc(SCC(=O)NC3CCCCC3)sc2c1`, the MIC90 in experiment [1] amounted to 4 µg/mL (≈ 11.5 µM). Besides, in experiment [2], the IC50 stood at 9.89 µg/mL (≈ 28.4 µM).

Consider `NNC(=O)c1ccncc1` [ISONIAZID], for which the MIC90 in experiment [1] amounted to 0.06 µg/mL (≈ 0.438 µM).

For the compound `O=C(CSc1nc2c(Br)cc(F)cc2s1)NC1CCCCC1`, the MIC90 in experiment [1] turned out to be 4 µg/mL (≈ 9.92 µM). Also, the half-maximal inhibitory concentration (IC50) in experiment [2] came to 13.5 µg/mL (≈ 33.5 µM).

In experiment [1], `O=C(CSc1nc2ccc(Cl)cc2s1)NC1CCCCC1` registered an MIC90 of 64 µg/mL (≈ 188 µM). In addition, the IC50 in experiment [2] came to 32.9 µg/mL (≈ 96.4 µM).

Take `Cc1cc(C)c2nc(SCC(=O)NC3CCCCC3)sc2c1`: the MIC90 in experiment [1] worked out at 4 µg/mL (≈ 12 µM). The IC50 in experiment [2] stood at 13.4 µg/mL (≈ 40.2 µM).

Compound `O=C(CSc1nc2ccc(C(F)(F)F)cc2s1)NC1CCCCC1` registered an MIC90 in experiment [1] of 128 µg/mL (≈ 342 µM). For the same compound, the 50% inhibitory concentration (IC50) in experiment [2] was 19.7 µg/mL (≈ 52.6 µM).

In experiment [1], `O=C(CSc1nc2ccc([N+](=O)[O-])cc2s1)NC1CCCCC1` registered an MIC90 of 32 µg/mL (≈ 91.1 µM). For the same compound, the IC50 in experiment [2] came to 34.4 µg/mL (≈ 98 µM).

As for `O=C(CSc1nc2ccccc2s1)NC1CCCCC1`, the MIC90 in experiment [1] was found to be 64 µg/mL (≈ 209 µM). Moreover, the IC50 in experiment [2] was 33.2 µg/mL (≈ 108 µM).

In turn, `O=C(CSc1nc2c(ccc3ccccc32)s1)NC1CCCCC1` yielded an MIC90 in experiment [1] of 64 µg/mL (≈ 180 µM). Moreover, the IC50 in experiment [2] came to 38 µg/mL (≈ 106 µM).

`C=C(C)[C@H]1Cc2c(ccc3c2O[C@@H]2COc4cc(OC)c(OC)cc4[C@@H]2C3=O)O1` [ROTENONE] returned an MIC90 in experiment [1] of more than 64 µg/mL.

With `O=C(CSc1nc2ccccc2c(=O)[nH]1)NC1CCCCC1`, in experiment [1], the MIC90 is 1 µg/mL (≈ 3.15 µM). Besides, the IC50 in experiment [2] was determined as 4.99 µg/mL (≈ 15.7 µM).

Consider `O=C(CSc1nc2c(Br)cc(C(F)(F)F)cc2s1)NC1CCCCC1`, for which the MIC90 in experiment [1] was determined as 64 µg/mL (≈ 141 µM). The IC50 in experiment [2] stood at 39.8 µg/mL (≈ 87.9 µM).
